In ChEMBL document CHEMBL1240426, “Synthesis and biological evaluation of novel hybrid chalcone derivatives as vasorelaxant agents” (Eur J Med Chem, 2010):
pEC50: −log10 of the molar value.

Legend:
Aorta [1] = experiment: Vasodilatory activity in Sprague-Dawley rat aortic rings with endothelium assessed as inhibition of phenylephrine-induced vasoconstriction relative to phenylephrine; assay type: functional
Summary of the method: (§1)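 Endothelium-intact aortic rings from male Sprague-Dawley rats (4–6 months, ~250 g) were equilibrated for ≥1 h and then contracted isometrically with phenylephrine. Once tone stabilized (~20 min), compound was added cumulatively at 15–20 min intervals until relaxation reached steady state, with vehicle-only tissues run in parallel. Emax was taken as % of the PE contraction, and EC50 came from nonlinear regression of the concentration-response curve.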

Aorta [2] = experiment: Vasodilatory activity in Sprague-Dawley rat aortic rings with endothelium assessed as inhibition of phenylephrine-induced vasoconstriction; assay type: functional, tissue-based; summary of the method: as §1

Compound | pEC50 (Aorta [2]) | Emax (Aorta [1]) [%] | Activity (Aorta [2])
Cc1c(COc2cc(O)c(C(=O)/C=C/c3ccc4c(c3)OCO4)c(OCCO[N+](=O)[O-])c2)no[n+]1[O-] | 5.03 | 96 | Dose-dependent effect
O=C(/C=C/c1ccc2c(c1)OCO2)c1c(O)cc(O)cc1OCCO[N+](=O)[O-] | 4.87 | 103 | Dose-dependent effect
COC(=O)C1=C(C)NC(C)=C(C(=O)OCCOc2cc(O)ccc2C(=O)/C=C/c2ccc3c(c2)OCO3)C1c1cccc([N+](=O)[O-])c1 (configuration not stated) | 5.01 | 103 | Dose-dependent effect
O=C(/C=C/c1ccc2c(c1)OCO2)c1c(OCCO[N+](=O)[O-])cc(OCCO[N+](=O)[O-])cc1OCCO[N+](=O)[O-] | 5.08 | 104 | Dose-dependent effect
Cc1c(COc2cc(O)cc(O)c2C(=O)/C=C/c2ccc3c(c2)OCO3)no[n+]1[O-] | 4.92 | 95.7 | Dose-dependent effect

The remaining compounds from weak to strong by pEC50 (Aorta [2]), led by results:

pEC50 (Aorta [2]) | Compound | Emax (Aorta [1]) [%] | Activity (Aorta [2])
5.03 | COC(=O)C1=C(C)NC(C)=C(C(=O)OCCOc2cc(O)cc(O)c2C(=O)/C=C/c2ccc3c(c2)OCO3)C1c1cccc([N+](=O)[O-])c1 (configuration not stated) | 98.6 | Dose-dependent effect
5.05 | Cc1no[n+]([O-])c1COc1cc(O)cc(O)c1C(=O)/C=C/c1ccc2c(c1)OCO2 | 100 | Dose-dependent effect
5.19 | COC(=O)C1=C(C)NC(C)=C(C(=O)OCCOc2cc(O)cc(O)c2C(=O)/C=C/c2cccc(Br)c2)C1c1cccc([N+](=O)[O-])c1 (configuration not stated) | 102 | Dose-dependent effect
5.54 | COC(=O)C1=C(C)NC(C)=C(C(=O)OCCOc2cc(O)cc(O)c2C(=O)/C=C/c2ccc(O)cc2)C1c1cccc([N+](=O)[O-])c1 (configuration not stated) | 104 | Dose-dependent effect
